Columns and labels:
HCT-116 [1] = assay: Induction of cell cycle arrest in human HCT-116 cells assessed as number of cells at SubG1 phase at 5 uM after 24 hrs in presence of 10% serum by flow cytometry analysis (reference value: 1.1%); assay type: functional
In short: (§1)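 HCT116 cells in McCoy's 5A were serum-starved 72 h in 0.1% serum, then released for 24 h into 10% serum with or without compound. They were fixed in 70% ethanol, RNase-treated (3 mg/mL, 30 min, 37 °C) and stained with 50 μg/mL propidium iodide. Flow cytometry on FL-2 area with doublet gating gave the percentages in sub-G1, G0/G1, S and G2/M.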

U2OS [2] = assay: Induction of cell cycle arrest in human U2OS cells assessed as percentage of cells at G0/G1 phase, cells were released from mimosine block prior to compound addition at 10 uM after 16 hrs by flow cytometry analysis (reference value: 17.2%); assay type: functional
NIH3T3 [3] = assay: Induction of cell cycle arrest in mouse NIH3T3 cells expressing pRb assessed as percentage of cells at S phase at 5 uM after 24 hrs by flow cytometry analysis (reference value: 12.2%); assay type: functional
HCT-116 [4] = assay: Induction of cell cycle arrest in human HCT-116 cells assessed as number of cells at S phase at 5 uM after 24 hrs in presence of 10% serum by flow cytometry analysis (reference value: 36.3%); assay type: functional; in short: as §1
U2OS [5] = assay: Induction of apoptosis in human U2OS cells assessed as number of apoptotic cells at 10 uM after 48 hrs by TUNEL staining based fluorescence analysis (reference value: 0.61%); assay type: functional
NIH3T3 [6] = assay: Induction of cell cycle arrest in mouse NIH3T3 cells expressing pRb-negative assessed as percentage of cells at G0/G1 phase at 5 uM after 24 hrs by flow cytometry analysis (reference value: 43.5%); assay type: functional
[7] = biological target: Cyclin-dependent kinase 5/CDK5 activator 1 (Homo sapiens, UniProt Q00535); assay: Inhibition of GST-tagged human CDK5/p35 expressed in baculovirus infected Sf9 cells using retinoblastoma protein in presence of ATP
Cyclin-dependent kinase 5/CDK5 activator 1, sequence (Q00535 whole entry, the tested form may be a part): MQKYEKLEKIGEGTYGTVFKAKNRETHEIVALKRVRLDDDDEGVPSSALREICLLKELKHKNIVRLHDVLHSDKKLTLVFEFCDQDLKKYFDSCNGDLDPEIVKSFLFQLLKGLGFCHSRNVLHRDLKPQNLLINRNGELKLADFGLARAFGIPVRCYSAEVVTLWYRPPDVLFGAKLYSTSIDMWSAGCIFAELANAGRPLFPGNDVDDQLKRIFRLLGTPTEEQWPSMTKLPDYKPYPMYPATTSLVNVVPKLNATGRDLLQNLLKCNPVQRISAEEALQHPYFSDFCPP
Cyclin-dependent kinase 5/CDK5 activator 1, sequence (Q15078 whole entry, further chain, the tested form may be a part): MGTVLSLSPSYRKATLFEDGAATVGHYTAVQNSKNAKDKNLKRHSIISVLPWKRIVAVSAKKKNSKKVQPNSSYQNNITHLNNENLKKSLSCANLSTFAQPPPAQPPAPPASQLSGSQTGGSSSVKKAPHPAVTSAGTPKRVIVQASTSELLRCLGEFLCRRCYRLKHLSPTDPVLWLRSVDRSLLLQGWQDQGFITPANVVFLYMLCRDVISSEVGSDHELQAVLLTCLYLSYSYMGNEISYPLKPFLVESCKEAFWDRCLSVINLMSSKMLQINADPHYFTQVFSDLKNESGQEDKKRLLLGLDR
In short: (§2)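 Cdk holoenzymes (Cdk with GST-cyclin or activator), expressed in Sf9 insect cells and purified on glutathione-Sepharose, were combined 1:1. Radiometric reactions used [33P]ATP with GST-pRb(152), the C-terminal 152-residue pRb fragment, as substrate. Label was quantified by phosphorimager. Ten inhibitor concentrations from 0 to 100 μM were run in duplicate across three independent experiments. IC50 came from plotting percent incorporation relative to the no-inhibitor reaction against concentration.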

U2OS [8] = assay: Induction of cell cycle arrest in human U2OS cells assessed as percentage of cells at G0/G1 phase, cells were released from mimosine block prior to compound addition at 5 uM after 16 hrs by flow cytometry analysis (reference value: 17.2%); assay type: functional
CDK6/cyclin D2 = CDK6/cyclin D2 (Homo sapiens, UniProt P30279+Q00534); assay: Inhibition of GST-tagged human CDK6/Cyclin D2 expressed in baculovirus infected Sf9 cells using retinoblastoma protein in presence of ATP; in short: as §2
CDK6/cyclin D2, sequence (Q00534 whole entry): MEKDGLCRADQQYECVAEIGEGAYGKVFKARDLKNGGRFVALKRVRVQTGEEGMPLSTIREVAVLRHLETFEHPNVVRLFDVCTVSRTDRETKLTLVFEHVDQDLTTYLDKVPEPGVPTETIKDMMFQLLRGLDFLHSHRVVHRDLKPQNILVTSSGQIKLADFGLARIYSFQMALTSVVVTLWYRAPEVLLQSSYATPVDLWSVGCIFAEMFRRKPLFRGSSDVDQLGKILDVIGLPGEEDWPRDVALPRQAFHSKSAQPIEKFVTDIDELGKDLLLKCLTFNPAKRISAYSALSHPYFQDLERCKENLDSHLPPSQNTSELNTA
CDK6/cyclin D2, sequence (P30279 whole entry): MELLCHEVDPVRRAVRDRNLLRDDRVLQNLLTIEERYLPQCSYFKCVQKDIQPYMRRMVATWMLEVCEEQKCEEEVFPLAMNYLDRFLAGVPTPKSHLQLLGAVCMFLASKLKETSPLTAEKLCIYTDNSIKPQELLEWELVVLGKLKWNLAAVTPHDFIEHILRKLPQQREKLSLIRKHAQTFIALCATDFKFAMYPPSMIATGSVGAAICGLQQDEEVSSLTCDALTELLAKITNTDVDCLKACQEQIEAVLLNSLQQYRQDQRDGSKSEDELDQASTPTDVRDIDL

U2OS [9] = assay: Induction of cell cycle arrest in human U2OS cells assessed as percentage of cells at G0/G1 phase, cells were released from mimosine block prior to compound addition at 10 uM after 38 hrs by flow cytometry analysis (reference value: 39.6%); assay type: functional
NIH3T3 [10] = assay: Induction of cell cycle arrest in mouse NIH3T3 cells expressing pRb-negative assessed as percentage of cells at S phase at 10 uM after 24 hrs by flow cytometry analysis (reference value: 20%); assay type: functional
[11] = Inhibition of GST-tagged human v-abl expressed in baculovirus infected Sf9 cells using tyrosine-containing peptide substrate in presence of ATP
U2OS [12] = assay: Induction of cell cycle arrest in human U2OS cells assessed as percentage of cells at S phase, cells were released from mimosine block prior to compound addition at 10 uM after 16 hrs by flow cytometry analysis (reference value: 33%); assay type: functional
U2OS [13] = assay: Induction of cell cycle arrest in human U2OS cells assessed as percentage of cells at G2/M phase, cells were released from mimosine block prior to compound addition at 5 uM after 16 hrs by flow cytometry analysis (reference value: 47.6%); assay type: functional
U2OS [14] = assay: Induction of cell cycle arrest in human U2OS cells expressing pRb assessed as percentage of cells at S phase at 5 uM after 24 hrs by flow cytometry analysis (reference value: 19.9%); assay type: functional
U2OS [15] = assay: Induction of cell cycle arrest in human U2OS cells assessed as percentage of cells at SubG1 phase, cells were released from mimosine block prior to compound addition at 10 uM after 38 hrs by flow cytometry analysis (reference value: 5%); assay type: functional
U2OS [16] = assay: Induction of apoptosis in human U2OS cells assessed as number of apoptotic cells at 5 uM after 48 hrs by TUNEL staining based fluorescence analysis (reference value: 0.61%); assay type: functional
U2OS [17] = assay: Induction of cell cycle arrest in human U2OS cells expressing pRb negative assessed as percentage of cells at G0/G1 phase at 5 uM after 24 hrs by flow cytometry analysis (reference value: 42.5%); assay type: functional
CDK6/cyclin D1 = CDK6/cyclin D1 (Homo sapiens, UniProt Q00534); assay: Inhibition of GST-tagged human CDK6/Cyclin D1 expressed in baculovirus infected Sf9 cells using retinoblastoma protein in presence of ATP; in short: as §2
CDK6/cyclin D1, sequence (P24385 whole entry): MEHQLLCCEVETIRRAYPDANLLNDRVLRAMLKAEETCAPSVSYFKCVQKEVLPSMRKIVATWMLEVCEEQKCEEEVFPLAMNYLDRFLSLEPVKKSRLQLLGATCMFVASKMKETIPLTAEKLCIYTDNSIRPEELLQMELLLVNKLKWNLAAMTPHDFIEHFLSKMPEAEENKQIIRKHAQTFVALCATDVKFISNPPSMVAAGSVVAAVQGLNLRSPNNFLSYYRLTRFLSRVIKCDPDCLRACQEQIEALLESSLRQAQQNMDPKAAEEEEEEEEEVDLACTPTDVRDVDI
CDK6/cyclin D1, sequence (Q00534 whole entry): as the sequence (Q00534 whole entry) above

U2OS [18] = assay: Induction of cell cycle arrest in human U2OS cells assessed as percentage of cells at SubG1 phase, cells were released from mimosine block prior to compound addition at 5 uM after 16 hrs by flow cytometry analysis (reference value: 2.2%); assay type: functional
NIH3T3 [19] = assay: Induction of cell cycle arrest in mouse NIH3T3 cells expressing pRb assessed as percentage of cells at G0/G1 phase at 10 uM after 24 hrs by flow cytometry analysis (reference value: 44.7%); assay type: functional
NIH3T3 [20] = assay: Induction of cell cycle arrest in mouse NIH3T3 cells expressing pRb-negative assessed as percentage of cells at G0/G1 phase at 10 uM after 24 hrs by flow cytometry analysis (reference value: 43.5%); assay type: functional
U2OS [21] = assay: Induction of cell cycle arrest in human U2OS cells expressing pRb negative assessed as percentage of cells at S phase at 10 uM after 24 hrs by flow cytometry analysis (reference value: 30.3%); assay type: functional
U2OS [22] = assay: Induction of cell cycle arrest in human U2OS cells assessed as percentage of cells at G2/M phase, cells were released from mimosine block prior to compound addition at 10 uM after 16 hrs by flow cytometry analysis (reference value: 47.6%); assay type: functional
U2OS [23] = assay: Induction of cell cycle arrest in human U2OS cells assessed as percentage of cells at S phase, cells were released from mimosine block prior to compound addition at 5 uM after 16 hrs by flow cytometry analysis (reference value: 33%); assay type: functional
[24] = biological target: Hepatocyte growth factor receptor (Homo sapiens, UniProt P08581); assay: Inhibition of GST-tagged human c-met expressed in baculovirus infected Sf9 cells using tyrosine-containing peptide substrate in presence of ATP
Hepatocyte growth factor receptor, sequence (P08581 whole entry): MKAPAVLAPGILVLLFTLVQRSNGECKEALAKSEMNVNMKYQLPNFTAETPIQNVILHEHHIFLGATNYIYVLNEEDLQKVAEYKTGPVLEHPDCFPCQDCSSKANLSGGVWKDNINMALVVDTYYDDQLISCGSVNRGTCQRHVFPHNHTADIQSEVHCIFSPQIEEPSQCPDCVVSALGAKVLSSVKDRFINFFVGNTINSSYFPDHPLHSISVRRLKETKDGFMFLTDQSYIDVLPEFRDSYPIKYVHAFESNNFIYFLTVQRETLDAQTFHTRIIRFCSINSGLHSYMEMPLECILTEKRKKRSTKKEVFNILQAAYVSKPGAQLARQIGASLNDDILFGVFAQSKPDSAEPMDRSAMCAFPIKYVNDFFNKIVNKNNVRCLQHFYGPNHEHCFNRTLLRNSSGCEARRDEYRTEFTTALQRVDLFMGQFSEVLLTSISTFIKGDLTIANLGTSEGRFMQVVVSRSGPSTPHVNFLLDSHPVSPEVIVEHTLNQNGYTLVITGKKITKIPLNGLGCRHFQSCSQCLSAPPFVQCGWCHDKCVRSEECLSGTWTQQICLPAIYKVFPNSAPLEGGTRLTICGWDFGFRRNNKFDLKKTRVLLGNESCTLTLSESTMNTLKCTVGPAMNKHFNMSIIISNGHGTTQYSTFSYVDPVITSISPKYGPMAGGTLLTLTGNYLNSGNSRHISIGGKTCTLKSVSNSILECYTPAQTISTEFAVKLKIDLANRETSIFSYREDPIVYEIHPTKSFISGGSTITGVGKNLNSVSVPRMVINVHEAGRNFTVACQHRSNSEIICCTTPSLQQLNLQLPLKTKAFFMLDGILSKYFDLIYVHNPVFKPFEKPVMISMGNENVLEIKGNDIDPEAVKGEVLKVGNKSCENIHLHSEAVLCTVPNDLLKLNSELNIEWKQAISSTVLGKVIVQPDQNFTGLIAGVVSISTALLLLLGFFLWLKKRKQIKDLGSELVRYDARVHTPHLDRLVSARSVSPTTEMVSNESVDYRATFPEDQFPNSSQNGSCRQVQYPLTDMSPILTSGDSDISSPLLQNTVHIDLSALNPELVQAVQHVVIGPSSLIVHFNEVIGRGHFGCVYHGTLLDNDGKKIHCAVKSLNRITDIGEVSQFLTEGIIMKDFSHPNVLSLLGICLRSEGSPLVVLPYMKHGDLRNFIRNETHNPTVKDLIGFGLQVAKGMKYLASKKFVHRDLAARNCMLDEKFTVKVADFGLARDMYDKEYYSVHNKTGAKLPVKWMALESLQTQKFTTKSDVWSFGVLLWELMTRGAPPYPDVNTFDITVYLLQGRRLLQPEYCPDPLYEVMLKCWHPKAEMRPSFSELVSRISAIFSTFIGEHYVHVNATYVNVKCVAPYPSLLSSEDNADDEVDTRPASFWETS

## CCNc1cc(N[C@H]2CC[C@H](O)CC2)nc(Nc2ccc3c(ccn3Cc3ccccc3)c2)n1
HCT-116 [1]
  Activity: 2.2%
U2OS [2]
  Activity: 16.7%
NIH3T3 [3]
  Activity: 3.2%
HCT-116 [4]
  Activity: 20.7%
U2OS [5]
  Activity: 83.44%
NIH3T3 [6]
  Activity: 49.8%
[7]
  IC50: 25 µM
U2OS [8]
  Activity: 17.2%
CDK6/cyclin D2
  IC50: > 50 µM
U2OS [9]
  Activity: 14.3%
NIH3T3 [10]
  Activity: 11.6%
[11]
  IC50: > 10 µM
U2OS [12]
  Activity: 29.5%
U2OS [13]
  Activity: 47.6%
U2OS [14]
  Activity: 11%
U2OS [15]
  Activity: 56%
U2OS [16]
  Activity: 1%
U2OS [17]
  Activity: 44.8%
CDK6/cyclin D1
  IC50: 5.6 µM
U2OS [18]
  Activity: 12.8%
NIH3T3 [19]
  Activity: 88.4%
NIH3T3 [20]
  Activity: 48.7%
U2OS [21]
  Activity: 25.1%
U2OS [22]
  Activity: 41%
U2OS [23]
  Activity: 33%
[24]
  IC50: > 10 µM

Reference: ChEMBL document CHEMBL5661964, “Selective in vivo and in vitro effects of a small molecule inhibitor of cyclin-dependent kinase 4” (J Natl Cancer Inst, 2001)
